mABHD4 FP: ABHD4 inhibitors, primary screen, biochemical, fluorescence polarization, mouse | purified mABHD4, FP-Rh probe fluorescence polarization | inhibition, % at 8.92 µM | (Lyso)-N-acylphosphatidylethanolamine lipase (Mus musculus), Q8VD66 | actives 0.54% (n = 370,000) | AID 720543, 2013;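 active = inhibition exceeding the mean over every tested compound plus 3 SD, cut at about 30% in these data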;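 note: 0% = plate median of compound wells and 100% = S159A mutant with DMSO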
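System: mouse ABHD4 enzyme, wild type / Medium: HEPES pH 7.0, NaCl, Pluronic buffer / Reagent: FP-Rh activity-based fluorescent probe / Control set: S159A mutant high control, sample median low control / Detection: fluorescence polarization with parallel and perpendicular emission, 525/598 nm / Schedule: 45 min + 60 min at 25 °C / Compound dosing: 8.92 µM, single dose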
PRMT1 inh: PRMT1 methyltransferase inhibitors, primary screen, biochemical, fluorescence polarization; actives 1.3% (n = 370,000); AID 652257, 2013; recombinant PRMT1, activity-based probe fluorescence polarization; Protein arginine N-methyltransferase 1 (Homo sapiens), Q99873; inhibition, % at 2.79 µM;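 active = inhibition above about 21% made by adding two undisclosed values, limit read from the data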
Target sequence (Q99873 whole entry, looked up): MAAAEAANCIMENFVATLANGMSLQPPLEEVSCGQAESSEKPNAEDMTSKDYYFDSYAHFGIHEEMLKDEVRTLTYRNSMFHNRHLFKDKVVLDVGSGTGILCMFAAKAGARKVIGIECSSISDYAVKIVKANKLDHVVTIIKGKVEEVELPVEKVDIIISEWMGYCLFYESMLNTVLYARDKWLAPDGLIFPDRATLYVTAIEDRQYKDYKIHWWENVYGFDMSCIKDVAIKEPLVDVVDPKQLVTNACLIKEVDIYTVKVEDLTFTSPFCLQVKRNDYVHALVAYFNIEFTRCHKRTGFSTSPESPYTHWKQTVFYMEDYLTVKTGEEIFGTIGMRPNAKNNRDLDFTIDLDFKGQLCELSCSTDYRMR
SIAE inh: human SIAE inhibitors, primary screen, biochemical, fluorescence polarization, FP-Rh probe, 1536-well HTS | SIAE FP-Rh probe binding | actives 0.69% (n = 370,000) | Sialate O-acetylesterase (Homo sapiens), Q9HAT2 | inhibition, % at 9.66 µM;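 active = inhibition above a cutoff: mean of compounds within the control limits plus 3 SD of those, cut at about 17% in these data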;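 note: 0% = plate median of compound wells and 100% = probe without SIAE protein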
HTRA1 inh: HTRA1 serine protease inhibitors, primary screen, biochemical, fluorescence polarization, HTS; inhibition, % at 5.96 µM; AID 504803, 2011; actives 0.5% (n = 340,000); recombinant HTRA1, FP-rhodamine activity-based probe; Q92743; in the data active = inhibition above about 36%;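 note: 0% = enzyme with DMSO and 100% = wells lacking enzyme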
TCR-CD3 inh: inhibitors of human TCR-CD3 interaction, primary screen, biochemical, fluorescence, TAMRA-labeled TCR probe; T-cell receptor (TCR); inhibition, % at 9.4 µM; actives 0.37% (n = 360,000); in the data active = inhibition above about 19%;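 note: recombinant mutant TCR 2C K166C tagged with TAMRA read by polarization; 0% = receptor in buffer alone and 100% = receptor with positive control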
mABHD4 conf: ABHD4 inhibitors, retest, confirmation, biochemical, fluorescence polarization, mouse; AID 720658, 2013; shares compounds with mABHD4 FP; inhibition, % at 8.92 µM; purified mABHD4, FP-Rh probe fluorescence polarization; actives 55% (n = 1,800);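 active = mean inhibition across replicates above the hit cutoff set in the primary screen, cut at about 30% in these data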;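 note: 0% = wild-type ABHD4 with DMSO and 100% = catalytically dead S159A mutant with DMSO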
An asterisk follows results filed as active; . = no result shown. In the library only some 2.6% were active in any assay of this set; here they are far more common.

SMILES	mABHD4 FP	PRMT1 inh	SIAE inh	HTRA1 inh	TCR-CD3 inh	mABHD4 conf
O=C(COc1ccc(Br)cc1)Nc1ccc(S(=O)(=O)Nc2ccccn2)cc1	-6.8	-0.6	2.6	-12.1	3.2	.
COC(=O)c1c(NC(=O)CCC(=O)O)sc(Cc2ccccc2)c1C	-3.2	3.3	0.0	5.1	-3.5	.
O=C1C(Cl)=C(NCc2ccco2)C(=O)c2ccccc21	5.8	10.4	-4.2	4.8	-2.7	.
Nc1ccc2c(O)cc(S(=O)(=O)O)cc2c1	38.6*	.	-14.8	25.1	14.4	26.2
COc1cccc(C(CNC(=O)C2CCN(C(=O)Nc3ccccc3)CC2)N(C)C)c1 (stereo unspecified)	-4.6	2.6	0.0	-0.8	0.6	.
CCOc1ccccc1C(=O)NCC(=O)OCc1csc(CC(=O)Nc2ccc(C)cc2)n1	36.3*	3.0	-19.4	-31.7	10.0	7.3
CCOc1ccc(CCNC(=O)CS(=O)Cc2nc(-c3ccc(C)cc3)oc2C)cc1 (stereo unspecified)	30.4*	5.2	-2.3	1.4	2.2	-13.9
COC(=O)C1=C(C)N(C)C(=NCc2ccccc2C(F)(F)F)NC1c1cccc(F)c1 (stereo unspecified)	-3.8	-2.2	-5.9	.	2.6	.
CNC[C@H](CC1CCCCC1)NC[C@H](Cc1ccccc1)NCCC12CC3CC(CC(C3)C1)C2	48.3*	1.0	1.8	-4.9	-5.7	74.8*
CCNC(=S)NNC(=O)c1cnccn1	45.6*	-4.5	5.4	.	.	53.6*
COc1ccc(NC(=O)N2CCCCCC2)cc1OC	-1.6	-4.3	9.6	-0.8	-5.1	.
CC1(C)Oc2cc(N)c([N+](=O)[O-])cc2O1	41.2*	14.6	6.3	7.2	3.4	-10.9
Cc1cccc(/C=C/c2onc(C)c2S(=O)(=O)N2CCC(C(=O)NC(C)C)CC2)c1	-5.2	-3.7	-1.1	-5.2	0.1	.
COc1ccccc1C(=O)Nc1ccc(S(=O)(=O)Nc2cc(C)nc(C)n2)cc1	-8.3	-2.4	-11.6	1.3	5.9	.
O=C(O)c1ccc(NC2=C/C(=N/S(=O)(=O)c3ccccc3)c3ccccc3C2=O)cc1	48.4*	6.5	9.2	34.2	7.6	65.5*
NS(=O)(=O)c1ccc(CCNC(=O)c2cc(-c3ccccc3)nc3ccccc23)cc1	-14.6	-1.7	-0.1	-17.1	-2.4	.
COC(=O)C(=O)C1CCc2c(Cl)cc(OC)c(OC)c2C1=O (stereo unspecified)	52.0*	20.0	14.3	12.1	-5.2	12.3
CCOc1ccccc1NC1=CC(=O)CC(c2ccccc2)C1 (stereo unspecified)	36.8*	2.9	-2.8	-16.6	-10.2	-5.8
COc1ccccc1N1CCN(CCCCOc2ccc(C)cc2C)CC1	30.5*	4.4	-3.0	2.6	-5.2	17.0
O=C(O)c1cc(NN=Nc2cccc(S(=O)(=O)O)c2)cc([N+](=O)[O-])c1	38.8*	2.3	-9.5	2.7	6.9	35.5*
COc1ccc2[nH]c3c(c2c1)CCN1C(=O)C(CC(=O)NCCCn2ccnc2)C[C@H](C(=O)N2CCOCC2)[C@@]31C (stereo partly specified)	2.2	-0.8	2.1	0.6	6.3	.
CC12CCC(C(S(=O)(=O)Nc3ccccc3)C1=O)C2(C)C (stereo unspecified)	-4.2	0.4	-2.9	2.4	-1.2	.
CC(C)N(Cc1nnc(-c2ccccc2Cl)o1)C(=O)COc1cccc(Cl)c1	-9.6	-0.2	5.6	-4.4	4.0	.
Nc1c(-c2ccc(C(F)(F)F)cc2)nc2ncccn12	37.7*	1.3	12.5	.	0.6	9.7
CC(C)=CCC/C(C)=C/C[C@]12C[C@H](C(=O)O)N(C(=O)OC(C)(C)C)[C@@H]1N(C(=O)OC(C)(C)C)c1ccccc12	50.6*	6.2	0.5	.	.	40.3*
SMILES	mABHD4 FP	PRMT1 inh	SIAE inh	HTRA1 inh	TCR-CD3 inh	mABHD4 conf
O=C(CCc1ccc(O)c(O)c1)N/N=C/c1cc2c(cc1[N+](=O)[O-])OCO2	30.8*	13.2	12.4	34.4	17.2	37.7*
CCOC(=O)[C@]12CCC=C1N(Cc1ccccc1)C(=O)[C@H](CC(=O)N1CCN(C(=O)c3ccco3)CC1)C2	-6.7	8.4	-5.8	.	-7.9	.
CN1CCN(c2nc3ccccc3nc2C(C#N)S(=O)(=O)c2ccccc2)CC1 (stereo unspecified)	-0.1	2.9	0.0	.	-3.8	.
CCN(CC)c1ccc(/C=N/Nc2nc3ccccc3[nH]2)c(O)c1	30.9*	0.0	28.4*	16.9	-2.8	80.1*
Cc1[nH]c(=O)nc(SCc2cccc(Cl)c2)c1C#N	-22.8	1.4	-8.0	-28.8	-4.6	.
O=C(Cc1ccc(NC(=O)C2CCCN(C(=O)C3CCC3)C2)cc1)Nc1cccc(C(=O)N2CCCCC2)c1 (stereo unspecified)	2.7	-9.2	-2.2	1.9	2.4	.
CN1CCc2cccc3c2C1Cc1ccc(O)c(O)c1-3 (stereo unspecified)	53.3*	47.4*	5.7	35.5	7.0	0.6
CCN1CCc2c(sc(NC(=O)c3ccc(S(=O)(=O)N4CCOCC4)cc3)c2C(N)=O)C1	1.4	0.3	-4.4	-2.3	9.3	.
COc1ccc2c(c1)Sc1ccc(Cl)cc1N2	33.9*	12.3	2.4	.	.	34.4*
CCOC(=O)c1ccc(NC(=O)C(C)N2C(=O)c3ccccc3C2=O)cc1 (stereo unspecified)	-13.8	0.5	8.8	1.0	6.0	.
CCOC(=O)N1CCC(=NNc2nc3ccccc3s2)CC1	38.4*	-2.4	4.2	2.7	-1.0	-3.1
Oc1ccc(N=Cc2cc(Br)c(N3CCOCC3)o2)cc1	42.2*	10.2	3.6	14.9	31.6*	6.2
CCCN(CCC)S(=O)(=O)c1ccc(C(=O)OCCN2C(=O)c3cccc4c(N5CCOCC5)ccc(c34)C2=O)cc1	.	.	.	-3.2	.	.
Cc1ccc(NC2=CC(=O)C(=O)c3ccccc32)cc1	37.8*	1.3	8.7	8.6	2.6	21.7
Cc1cc(C(C)(C)CC(C)(C)C)ccc1OCCOCC[N+](C)(C)Cc1ccccc1	35.7*	-0.2	3.1	24.6	4.6	45.4*
O=S(=O)(N=C1C=CC(=NS(=O)(=O)c2ccccc2)c2ccccc21)c1ccccc1	63.8*	16.6	3.5	-2.1	-6.1	76.2*
CC(C)(C)c1ccc(C(=O)NNC(=O)CCc2ccccc2)cc1	-5.6	-0.8	-1.5	.	2.9	.
Fc1ccccc1N1CCN(c2nc(-c3cccs3)nc3ccccc23)CC1	32.8*	6.4	-10.0	-26.2	0.7	-24.6
COc1ccc(N2C(=O)CS/C2=C\[N+](=O)[O-])cc1	30.2*	3.3	8.2	5.5	-7.7	2.7
